Data set [1] deals with Plasmodium falciparum. Description: Antiplasmodial activity against chloroquine-resistant Plasmodium falciparum K1 in presence of artemisinin. It is filed as functional.
Data set [2] has as its system Plasmodium falciparum. Description: Antiplasmodial activity against chloroquine-resistant Plasmodium falciparum K1 in presence of chloroquine. The class given is functional.
Data set [3] deals with Plasmodium falciparum. Description: Antiplasmodial activity against chloroquine-resistant Plasmodium falciparum K1 in presence of mefloquine. The class given is functional.
In data set [4] the test system is Plasmodium falciparum. The experiment in a line: Antiplasmodial activity against chloroquine-resistant Plasmodium falciparum K1 in presence of premaquine. It is filed as functional.
In data set [5] the test system is Plasmodium falciparum. Description: Antiplasmodial activity against chloroquine-resistant Plasmodium falciparum K1 in presence of methylene blue. The class given is functional.
Data set [6] has as its system A549. Description: Effect on glutathione S-transferase expression in human A549 cells assessed as transcript level at 166 nM after 24 hrs by RT-qPCR analysis relative to untreated control. It is filed as functional. The settings on record: in the assay text read “166 µM” for “166 nM”. The method, boiled down: (§1)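 A549 cells are seeded at 2.5 × 10^5 per 25-cm2 well. At 40–45% confluence they are treated for 24 h with 166 or 662 μM, 158 or 315 μM, or 5 or 24 μM compound; controls receive <5% DMSO. Total RNA is DNase-treated and qRT-PCR is run in quadruplicate. Values are normalized to GAPDH and given as % of untreated control.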

Data set [7] concerns A549. The experiment in a line: Effect on glutathione reductase expression in human A549 cells assessed as transcript level at 662 nM after 24 hrs by RT-qPCR analysis relative to untreated control. It is filed as functional. The settings on record: in the assay text read “662 µM” for “662 nM”. The method, boiled down: as §1
(In general: Real-time PCR tracks product formation cycle by cycle.)

In data set [8] the test system is A549. Description: Effect on glutathione peroxidase expression in human A549 cells assessed as transcript level at 662 nM after 24 hrs by RT-qPCR analysis relative to untreated control. It is filed as functional. The settings on record: in the assay text read “662 µM” for “662 nM”. The method, boiled down:
as §1

Data set [9] relates to A549. Description: Inhibition of glutathione peroxidase in human A549 cells assessed as enzyme activity at 166 µM after 24 hrs relative to untreated control. On the set-up: scale not given: the % may be the effect or the level left.
For data set [10], the system named is A549. The experiment in a line: Inhibition of glutathione peroxidase in human A549 cells assessed as enzyme activity at 662 µM after 24 hrs relative to untreated control. Further details: scale not given: the % may be the effect or the level left.
A further data set has as its target Thioredoxin reductase (Homo sapiens, UniProt Q16881+Q9NNW7+Q86VQ6). Description: Inhibition of thioredoxin reductase in human A549 cells assessed as enzyme activity at 662 µM after 24 hrs by DTNB assay relative to untreated control. On the set-up: scale not given: the % may be the effect or the level left.
Data set [11] concerns A549. The experiment in a line: Effect on thioredoxin reductase expression in human A549 cells assessed as transcript level at 158 nM after 24 hrs by RT-qPCR analysis relative to untreated control. The class given is functional. Particulars: in the assay text read “158 µM” for “158 nM”. In short, it runs like this:
as §1

Data set [12] has as its system A549. Description: Inhibition of glutathione S-transferase in human A549 cells assessed as enzyme activity at 315 µM after 24 hrs relative to untreated control. On the set-up: scale not given: the % may be the effect or the level left.
For data set [13], the system named is Plasmodium falciparum. The experiment in a line: Downregulation of thioredoxin peroxidase mRNA level in Plasmodium falciparum 3D7 trophozoites at 126 nM after 18 hrs by RT-qPCR analysis relative to untreated control. The class given is functional. In short, it runs like this:
(§2)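 P. falciparum 3D7 trophozoites are exposed to 126 nM compound for 12, 15 or 18 h, then harvested by saponin lysis at 37°C. RNA is extracted and reverse-transcribed, and transcripts are quantified by real-time PCR in quadruplicate. Analysis uses ΔΔCT with 18S rRNA as reference (LDH also checked), expressed as % of untreated control.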

Data set [14] concerns Plasmodium falciparum. The experiment in a line: Upregulation of selenoprotein-1 mRNA level in Plasmodium falciparum 3D7 trophozoites at 126 nM after 12 hrs by RT-qPCR analysis relative to untreated control. It is filed as functional. The method, boiled down:
(§3)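 Synchronized 3D7 trophozoites in RPMI/Albumax culture at 37°C under 3% O2, 3% CO2 were exposed 12, 15 or 18 h, then harvested by 0.02% saponin lysis. RNA was reverse-transcribed and analyzed by real-time PCR in quadruplicate. Quantification used ΔΔCT with 18S rRNA reference (LDH also checked), expressed as % of untreated control.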

The test system of data set [15] is Plasmodium falciparum. Description: Upregulation of gamma-glutamylcysteine synthetase mRNA level in Plasmodium falciparum 3D7 trophozoites at 126 nM after 12 hrs by RT-qPCR analysis relative to untreated control. It is filed as functional. The method, boiled down: as §3
Data set [16] concerns Plasmodium falciparum. The experiment in a line: Downregulation of DNA-directed RNA polymerase 2 mRNA level in Plasmodium falciparum 3D7 trophozoites at 126 nM by RT-qPCR analysis relative to untreated control. The class given is functional. In short, it runs like this:
as §2

Data set [17] is described as follows: Cytotoxicity against human A549 cells assessed as reduction in viable cells at 60 uM by Trypan blue assay. It is filed as cell-based. The settings on record: read-out: INH. The method, boiled down: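 A549 cells are grown in DMEM with 10% FCS at 37°C and 5% CO2, and treated for 24 h. They are washed in cold PBS and trypsinized. Viable and nonviable cells are counted by trypan blue exclusion on a hemocytometer.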

For data set [18], the system named is A549. The experiment in a line: Effect on glutathione S-transferase expression in human A549 cells assessed as transcript level at 5 nM after 24 hrs by RT-qPCR analysis relative to untreated control. It is filed as functional. The settings on record: in the assay text read “5 µM” for “5 nM”. The method, boiled down: as §1
For data set [19], the system named is A549. The experiment in a line: Effect on glutathione S-transferase expression in human A549 cells assessed as transcript level at 24 nM after 24 hrs by RT-qPCR analysis relative to untreated control. The class given is functional. The settings on record: in the assay text read “24 µM” for “24 nM”. The method, boiled down: as §1
The subject of data set [20] is A549. Description: Effect on glutathione reductase expression in human A549 cells assessed as transcript level at 5 nM after 24 hrs by RT-qPCR analysis relative to untreated control. The class given is functional. The settings on record: in the assay text read “5 µM” for “5 nM”. The method, boiled down: as §1
Data set [21] relates to A549. The experiment in a line: Effect on glutathione reductase expression in human A549 cells assessed as transcript level at 24 nM after 24 hrs by RT-qPCR analysis relative to untreated control. The settings on record: in the assay text read “24 µM” for “24 nM”. The class given is functional. The method, boiled down: as §1
For data set [22], the system named is A549. The experiment in a line: Effect on glutathione peroxidase expression in human A549 cells assessed as transcript level at 24 nM after 24 hrs by RT-qPCR analysis relative to untreated control. The class given is functional. Particulars: in the assay text read “24 µM” for “24 nM”. The method, boiled down: as §1
The subject of data set [23] is A549. The experiment in a line: Inhibition of glutathione peroxidase in human A549 cells assessed as enzyme activity at 24 µM after 24 hrs relative to untreated control. On the set-up: scale not given: the % may be the effect or the level left.
In data set [24] the test system is A549. The experiment in a line: Inhibition of glutathione S-transferase in human A549 cells assessed as enzyme activity at 5 µM after 24 hrs relative to untreated control. Further details: scale not given: the % may be the effect or the level left.
Data set [25] deals with A549. Description: Inhibition of glutathione S-transferase in human A549 cells assessed as enzyme activity at 24 µM after 24 hrs relative to untreated control. On the set-up: scale not given: the % may be the effect or the level left.

SMILES strings stand for the structures.

On to `O=c1oc2c(O)c(O)cc3c(=O)oc4c(O)c(O)cc1c4c23` [ELLAGIC ACID], for which the FIC50 in the data set with Plasmodium falciparum [1], in the data set with Plasmodium falciparum [2], in the data set on Plasmodium falciparum [3], in the data set on Plasmodium falciparum [4] and with Plasmodium falciparum [5] was 1 throughout. Further, the Activity is 122% in the data set on A549 [6]; 125% in the data set on A549 [7]; 150% with A549 [8]; 86% in the data set with A549 [9]; 125% with A549 [10]; 77% on Thioredoxin reductase.

In the case of `O=c1oc2c(O)c(O)c(O)c3c(=O)oc4c(O)c(O)cc1c4c23` [FLAVELLAGIC ACID], the Activity amounted to 97% in the data set on A549 [11] and 121% in the data set on A549 [12].

With `O=c1oc2c(O)c(O)c(O)c3c(=O)oc4c(O)c(O)c(O)c1c4c23` [CORULEOELLAGIC ACID], the Activity came to 19% in the data set on Plasmodium falciparum [13]; 160% in the data set with Plasmodium falciparum [14]; 111% with Plasmodium falciparum [15]; 42% in the data set on Plasmodium falciparum [16]; 68% with A549 [18]; 84% with A549 [19]. In addition, the Activity was determined as 77% in the data set with A549 [20]; 84% in the data set with A549 [21]; 71% in the data set with A549 [22]; 78% in the data set on A549 [23]; 101% in the data set with A549 [24]; 106% in the data set on A549 [25]. Besides, the cytotoxicity at 60 µM in [17] came out at 50%.

The record behind these values is ChEMBL document CHEMBL1687720 (Antimicrob Agents Chemother, 2009).
